The test system of data set [1] is Mus musculus. Description: Antifibrotic activity in CCl4-induced BALB/c mouse model of liver fibrosis assessed as reduction in liver fibrosis area at 5 mg/kg, po administered once daily at week 4 to 6 by picro-sirius red staining based microscopy. It counts as functional, organism-based. A digest of the protocol:
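Female BALB/c mice given CCl4 i.p. (1 mL/kg of 25% CCl4 in olive oil) twice weekly for 6 weeks; sacrificed 48 h after last dose. Test articles oral, once daily: prophylactic weeks 1-6 or therapeutic weeks 4-6; imatinib control 50 mg/kg daily weeks 1-6. One formalin-fixed liver lobe stained for Picro Sirius Red and α-SMA; fibrotic area as % of total liver area; mean ± SEM, one-way ANOVA with Dunnett's test.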

The test system of data set [2] is Mus musculus. Briefly: Effect on plasma AST level in CCl4-induced BALB/c mouse model of liver fibrosis at 15 mg/kg, po administered once daily for 6 weeks. It counts as ADME, organism-based. As to conditions: in vivo, 1008 h. A digest of the protocol:
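CCl4 liver fibrosis in female BALB/c mice: CCl4 i.p. (1 mL/kg 25% in olive oil) twice weekly for 6 weeks, sacrifice 48 h after final injection. Oral once-daily dosing weeks 1-6 or weeks 4-6; imatinib 50 mg/kg daily weeks 1-6. ALT and AST measured in plasma.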

The nature of data set [3]: Oral bioavailability in mouse. It counts as ADME, organism-based. To be noted: in vivo.
For data set [4], the target named is T1, Amine oxidase [flavin-containing] A (Homo sapiens, UniProt P21397).
T1 sequence (P21397 whole entry): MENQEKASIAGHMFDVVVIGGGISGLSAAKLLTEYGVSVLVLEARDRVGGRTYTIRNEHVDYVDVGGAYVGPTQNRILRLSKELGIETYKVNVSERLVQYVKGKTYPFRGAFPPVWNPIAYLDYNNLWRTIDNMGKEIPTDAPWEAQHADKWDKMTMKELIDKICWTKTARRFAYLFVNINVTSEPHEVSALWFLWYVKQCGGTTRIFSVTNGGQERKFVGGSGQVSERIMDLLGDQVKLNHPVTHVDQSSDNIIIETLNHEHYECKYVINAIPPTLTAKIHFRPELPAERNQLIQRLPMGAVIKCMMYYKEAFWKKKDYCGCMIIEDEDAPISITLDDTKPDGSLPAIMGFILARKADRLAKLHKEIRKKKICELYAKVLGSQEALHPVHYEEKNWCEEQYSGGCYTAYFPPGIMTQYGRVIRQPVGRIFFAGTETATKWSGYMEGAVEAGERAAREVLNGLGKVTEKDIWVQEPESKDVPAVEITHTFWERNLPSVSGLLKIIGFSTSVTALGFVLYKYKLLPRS
Briefly: Inhibition of recombinant human MAOA expressed in baculovirus infected in BTI cells using tyramine as substrate preincubated with enzyme for 30 mins followed by substrate addition and measured every 2.5 mins for 30 mins by Amplex-Red oxidation assay.

For data set [5], the target named is T2, Amine oxidase [flavin-containing] B (Homo sapiens, UniProt P27338).
T2 sequence (P27338 whole entry): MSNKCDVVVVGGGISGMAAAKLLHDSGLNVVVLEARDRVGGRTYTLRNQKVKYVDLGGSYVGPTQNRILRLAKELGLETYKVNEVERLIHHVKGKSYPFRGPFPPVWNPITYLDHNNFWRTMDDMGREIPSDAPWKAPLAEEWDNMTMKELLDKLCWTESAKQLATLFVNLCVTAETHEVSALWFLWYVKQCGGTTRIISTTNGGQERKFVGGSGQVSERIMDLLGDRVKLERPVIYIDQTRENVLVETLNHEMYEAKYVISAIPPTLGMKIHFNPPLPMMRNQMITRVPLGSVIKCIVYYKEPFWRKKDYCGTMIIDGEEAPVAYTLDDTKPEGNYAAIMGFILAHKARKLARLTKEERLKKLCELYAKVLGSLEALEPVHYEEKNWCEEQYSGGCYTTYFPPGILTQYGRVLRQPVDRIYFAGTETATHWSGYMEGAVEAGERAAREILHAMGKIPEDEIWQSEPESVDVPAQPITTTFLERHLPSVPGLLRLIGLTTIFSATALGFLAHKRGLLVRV
Description: Inhibition of recombinant human MAOB expressed in baculovirus infected in BTI cells using benzylamine as substrate preincubated with enzyme for 30 mins followed by substrate addition and measured every 2.5 mins for 30 mins by Amplex-Red oxidation assay.

In data set [6] the target is T3, Amine oxidase [copper-containing] 3 (Homo sapiens, UniProt Q16853).
T3 sequence (Q16853 whole entry): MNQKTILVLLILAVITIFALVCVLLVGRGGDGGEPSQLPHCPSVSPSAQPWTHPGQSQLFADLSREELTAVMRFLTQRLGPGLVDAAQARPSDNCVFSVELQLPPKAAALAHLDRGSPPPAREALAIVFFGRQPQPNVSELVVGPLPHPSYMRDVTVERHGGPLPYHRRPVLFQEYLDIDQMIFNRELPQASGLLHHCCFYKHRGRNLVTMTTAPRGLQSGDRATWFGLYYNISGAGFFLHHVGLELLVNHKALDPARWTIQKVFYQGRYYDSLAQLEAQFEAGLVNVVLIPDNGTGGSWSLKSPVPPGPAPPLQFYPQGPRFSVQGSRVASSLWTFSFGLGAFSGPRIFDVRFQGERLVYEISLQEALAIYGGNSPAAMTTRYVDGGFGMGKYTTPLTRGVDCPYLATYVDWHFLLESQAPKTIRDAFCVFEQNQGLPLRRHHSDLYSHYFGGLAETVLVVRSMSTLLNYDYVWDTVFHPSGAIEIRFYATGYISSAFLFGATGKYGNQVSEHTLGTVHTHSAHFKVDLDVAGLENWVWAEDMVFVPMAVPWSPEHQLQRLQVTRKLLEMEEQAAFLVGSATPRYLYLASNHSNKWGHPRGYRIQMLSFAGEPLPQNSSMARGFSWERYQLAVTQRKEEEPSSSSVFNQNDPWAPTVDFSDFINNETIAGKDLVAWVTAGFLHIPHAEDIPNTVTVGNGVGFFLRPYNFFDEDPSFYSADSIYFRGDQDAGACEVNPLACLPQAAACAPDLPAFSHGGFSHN
Briefly: Inhibition of recombinant human SSAO using benzylamine as substrate preincubated with enzyme for 30 mins followed by substrate addition and measured every 2.5 mins for 30 mins by Amplex-Red oxidation assay.

Activity calls are given as the source filed them. The rule behind the calls is not given here. Some results are limits rather than exact numbers.

Take `CCOC(=O)c1ccc2c(c1)c(-c1cccc(S(=O)(=O)N(C)C)c1)c(C)n2C/C(F)=C/CN.Cl`: the inhibition result in the data set with Mus musculus [1] is “Active”. Besides, the Activity entry in the data set with Mus musculus [2] is on record as “Non-Toxic”.
Take `Cc1c(-c2cccc(S(=O)(=O)N(C)C)c2)c2cc(C(=O)O)ccc2n1C/C(F)=C/CN.Cl`: the bioavailability (usually the share of a dose that reaches the circulation, judged against a reference dose that is usually intravenous) in data set [3] was below 1%. In addition, the IC50 in data set [4] (read-out: IC50), in data set [5] (read-out: IC50) and in data set [6] (read-out: IC50) was above 30 µM each time.
As for `Cc1c(-c2cccc(S(=O)(=O)N(C)C)c2)c2ccccc2n1C/C(F)=C/CN.Cl`, the IC50 in data set [4] (read-out: pIC50 (converted)) was above 31.6 µM; in data set [5] (read-out: pIC50 (converted)) it was above 31.6 µM; in data set [6] (read-out: pIC50 (converted)), 7.94 µM.

The values above are taken from ChEMBL document CHEMBL4321820, “Identification and Optimization of Mechanism-Based Fluoroallylamine Inhibitors of Lysyl Oxidase-like 2/3” (J Med Chem, 2019).
